# In the library only some 6.9% were active in any assay of this set; here they are far more common.
# PostGolgi ctrl – growth of the yeast control strain, post-Golgi counter-screen; efflux-deficient yeast background strain, growth absorbance A615, 16 h; inhibition, % at 10 µM; 98,000 compounds, 5% hits
# Candida biofilm – kills Candida albicans biofilms. C. albicans biofilm + clotrimazole, Alamar Blue. inhibition, % at 6 µM. 85,000 compounds, 0.14% hits. AID 834;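 active means inhibition above 20%; inactive means inhibition below 20%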;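 further: preformed 24 hr biofilms exposed to compound for 48 hr; 0% = biofilm without compound and 100% = blank killed by clotrimazole plus chlorhexidine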
# Ecoli tolC – blocks growth of E. coli BW25113 tolC mutant; 65,000 compounds, 2.2% hits; OD615; AID 573; growth inhibition, % at 10 µM (by protocol);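 active means growth inhibition at or above a cutoff equal to the mean over every tested compound plus 3 SD, cut at about 60% in these data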;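 further: growth measured after 20 h incubation at 37 °C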
#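 Test system: E. coli BW25113 ΔtolC::kan bacteria; incubation: 37 °C, 20 h exposure; medium: LB broth supplemented with 50 µg/mL kanamycin; read-out basis: percent growth inhibition; signal: A615 absorbance measurement; compound: 10 µM final, single dose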
# FAK blocker – FAK (human) kinase inhibition; Q05397; biochemical FAK kinase activity assay; inhibition, %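 (tested at 7 µM)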; 97,000 compounds, 0.84% hits; AID 727; in the data active means inhibition above about 19%;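 further: 0% = DMSO and 100% = reference compound high control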
# Target sequence (Q05397 whole entry, looked up): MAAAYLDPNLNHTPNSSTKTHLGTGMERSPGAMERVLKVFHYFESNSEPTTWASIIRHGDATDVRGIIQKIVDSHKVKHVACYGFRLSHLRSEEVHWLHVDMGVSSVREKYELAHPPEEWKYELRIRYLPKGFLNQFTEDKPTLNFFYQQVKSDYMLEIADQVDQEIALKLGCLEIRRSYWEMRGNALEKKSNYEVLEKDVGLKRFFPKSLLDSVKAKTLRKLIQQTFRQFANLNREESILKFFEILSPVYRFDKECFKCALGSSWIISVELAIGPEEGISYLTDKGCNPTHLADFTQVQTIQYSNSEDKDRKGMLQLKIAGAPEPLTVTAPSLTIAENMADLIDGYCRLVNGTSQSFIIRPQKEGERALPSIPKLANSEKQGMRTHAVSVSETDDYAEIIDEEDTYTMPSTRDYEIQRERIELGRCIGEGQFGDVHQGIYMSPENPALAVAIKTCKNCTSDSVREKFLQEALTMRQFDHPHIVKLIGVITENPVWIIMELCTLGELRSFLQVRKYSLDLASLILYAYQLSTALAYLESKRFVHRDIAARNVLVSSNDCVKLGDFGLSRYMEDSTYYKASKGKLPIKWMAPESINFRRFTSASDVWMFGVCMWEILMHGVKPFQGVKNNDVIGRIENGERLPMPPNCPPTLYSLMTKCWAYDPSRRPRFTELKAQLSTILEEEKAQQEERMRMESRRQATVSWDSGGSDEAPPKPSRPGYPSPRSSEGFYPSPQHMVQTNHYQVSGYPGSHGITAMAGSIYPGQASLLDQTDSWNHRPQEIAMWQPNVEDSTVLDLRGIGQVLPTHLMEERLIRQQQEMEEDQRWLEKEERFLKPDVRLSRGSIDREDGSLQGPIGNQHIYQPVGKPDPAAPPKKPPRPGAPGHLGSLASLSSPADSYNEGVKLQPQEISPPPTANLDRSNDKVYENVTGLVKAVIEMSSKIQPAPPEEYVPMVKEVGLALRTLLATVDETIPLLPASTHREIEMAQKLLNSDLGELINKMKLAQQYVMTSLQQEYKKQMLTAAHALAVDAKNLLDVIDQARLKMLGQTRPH
# Pyk2 oligo antag – antagonists of human Pyk2 oligomerization. Q293 cells, Pyk2 FERM NanoBiT luminescence; stronger effect = lower value. z-score (the deposit names both 25 µM and 10 µM). 99,000 compounds, 0.83% hits. AID 1347419. Q14289;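 active means Z-score of -3 or lower, scaled per plate to the spread of control and sample wells; inactive means z-score above -3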;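 further: negative z-score means lost luminescence so less FERM oligomerization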
# PostGolgi yeast – growth inhibition of a yeast mutant, post-Golgi transport screen | post-Golgi transport phenotypic cell assay | inhibition, % at 10 µM | 98,000 compounds, 0.9% hits;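 further: yeast cells grown in 1536-well plates; yeast grown about 18 h at 30C before absorbance read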
# Active calls of the source: *; / = no result given; ! = a repeat was not active. Unless noted, no stated cut-off is given here; in the data, active means inhibition above about 30%; inactive means the rest.
SMILES,PostGolgi ctrl,Candida biofilm,Ecoli tolC,FAK blocker,Pyk2 oligo antag,PostGolgi yeast
COc1cccc(C(=O)N2CCN(C(=O)c3cccc(F)c3)CC2)c1,4.6,1.5,-7.3,1.8,0,-7.4
Cc1ccc(CSc2nc3c(c(N(C)C)n2)CCCC3)cc1,41.2*,/,/,3.0,0.28,-15.1
CC1(C)CC2CC(C)(CN2C(=O)c2cccs2)C1 (stereo unspecified),5.9,8.0,9.6,-0.2,-0.77,-2.1
Cc1cc(-n2ccc(=O)[nH]c2=O)nc(-c2ccccc2)n1,31.1*,9.2,-4.6,-2.8,0.25,0.6
CC(c1ccc(Cl)cc1)n1c(-c2ccc3ccccc3n2)n[nH]c1=S (stereo unspecified),54.6*,/,/,-6.1,-0.49,3.1
CSCCC(NC(=O)c1ccccc1)C(=O)OCC(=O)Nc1ccc(C)c(Cl)c1 (stereo unspecified),31.3*,/,/,-0.3,-0.24,-2.1
Nc1nc(SCC(=O)N2N=C3/C(=C/c4ccco4)CCCC3C2c2ccco2)n[nH]1 (stereo unspecified),2.5,/,/,2.5,-0.53,10.5
Cc1cccc(C(=O)Nc2ccc(C)c(OC(=O)c3cccc(C)c3)c2)c1,5.1,/,/,8.4,/,-4.1
Cc1noc(C)c1S(=O)(=O)N(CCc1ccccc1)Cc1ccccc1,17.7,5.4,62.7*,-2.4,1,4.2
O=C(c1ccccn1)N(CC1CCCO1)C1(C(=O)NC2CCCCC2)CCCCC1 (stereo unspecified),15.7,0.2,-5.7,-3.1,0.38,5.1
O=C(Nc1cc(C(F)(F)F)ccc1Cl)C1CCN(c2nnc(-n3cccc3)s2)CC1,39.3*,2.2,7.7,/,-1.11,6.0
CCCSc1nc(N2CCOCC2)c2c(c1C#N)CC(C)(C)SC2,16.4,0.5,/,2.3,-0.6,-1.7
CCOC(=O)Nc1ccc2c(c1)N(C(=O)CCN1CCN(C)CC1)c1ccccc1S2,1.5,1.9,/,0.7,0.72,-4.4
Cn1c(=O)oc2cc(S(=O)(=O)N3CCCC(C(=O)N4CCc5ccccc5C4)C3)ccc21 (stereo unspecified),50.6*,11.2,18.0,-0.1,/,-5.1
Cc1cccc(N(CC(O)CON=C2c3ccccc3-c3ccccc32)S(C)(=O)=O)c1 (stereo unspecified),40.5*,-1.7,/,2.4,-1.85,-3.7
Cc1ccc(Nc2nc(N3CCOCC3)nc(N3CCOCC3)n2)cc1,-0.3,/,-11.6,-0.5,-0.36,8.4
CCN(CC)C(=O)c1cnn(-c2ccccc2)c1NC(=O)c1cccc(F)c1,4.0,-2.3,/,1.2,1.07,6.2
Fc1ccc(NC(=S)Nc2ccc(F)c(Cl)c2)cc1Cl,65.2*,/,/,0.5,-1.57,72.2*
C/C(CCc1oc2ccccc2c1-c1ccc(C)o1)=N/O,47.1*,-1.3,97.5*,7.4,-0.55,11.6
Cc1cc(C)n(-c2nc(-n3nc(C)cc3C)c3c4c(sc3n2)COC(C)(C)C4)n1,14.4,8.1,13.5,-3.6,/,0.1
COc1cccc(C2c3c(oc4ccccc4c3=O)C(=O)N2CCCN(C)C)c1OC (stereo unspecified),9.8,2.1,-30.8,7.0,0.18,6.5
O=C(Cc1cccs1)N(Cc1ccco1)C1(C(=O)NC2CCCCC2)CCCCC1,25.4,/,/,-1.2,-4.23*,-15.9
Cc1n[nH]c(C)c1CCc1nc2c3ccccc3nc(SCC(N)=O)n2n1,-0.6,5.3,10.2,0.1,0.31,0.3
CCOC(=O)c1ccc(-c2nnc(-c3ccc(Cl)cc3Cl)o2)cc1,16.7,8.2,-11.6,/,0.16,-4.2
Cn1c(=O)oc2cc(S(=O)(=O)Nc3ccc4c(c3)OCCO4)ccc21,0.0,7.4,-6.4,-3.5,1.6,-3.0
SMILES,PostGolgi ctrl,Candida biofilm,Ecoli tolC,FAK blocker,Pyk2 oligo antag,PostGolgi yeast
CC(NC(=O)c1cc2c(s1)CCCC2)C(C)(C)C (stereo unspecified),11.6,-1.0,/,-1.4,-0.12,-15.6
O/N=C/c1cn(-c2ccccc2)nc1-c1ccc2c(c1)OCCO2,31.4*,3.8,/,8.4,-3,7.8
S=c1nc(-c2ccccc2)[nH]n1-c1ccccc1,12.1,-2.9,0.6,-9.3,0.28,-3.4
O=C(Nc1ccc(F)cc1)c1ccc(-n2ccnc2)nc1,-4.5,/,/,0.5,-1.23,-12.3
COc1cccc(C(=O)N2CCN(C3CCC(c4ccccc4)CC3)CC2)c1OC (stereo unspecified),54.4*,/,14.1,-3.4,-0.42,93.6*
CCOC(=O)c1cnc(-n2nc(C)cc2C)nc1NCc1ccccc1,46.3*,2.5,100.0*,0.0,-0.9,3.9
Clc1ccc(OCCCNCc2ccccc2)c(Br)c1,30.5*,/,/,5.5,1.06,-37.1
O=C(O)c1ccc(CSc2nnnn2C2CCCCC2)cc1,2.9,9.3,9.7,2.4,0.74,2.6
CCS(=O)(=O)N1CCC(C(=O)N2CCc3ccccc3C2)CC1,-12.7,4.2,2.3,5.7,-0.28,-4.6
CCn1ncc(/C=N/NC(=O)c2ccc3c(c2)OCO3)c1C,32.8*,/,/,-4.0,0.72,3.4
N#CC1=C2SCC(O)(c3ccccc3)N2C(=O)CC1c1cccs1 (stereo unspecified),12.7,/,18.1,3.7,-1,-1.3
CCN1/C(=C(\O)c2ccccc2)C(=O)c2ccccc2S1(=O)=O,22.7,0.2,89.1*,-0.7,-0.35,11.0
CCCCNc1ncnc2c1cnn2-c1ccc(Cl)cc1,35.4*,6.4,13.4,/,/,-2.2
CCCOc1ccc2oc(=O)c3c(c2c1)CCCN3C(=O)CN1CCc2ccccc2C1,15.3,9.0,76.7*,2.0,1.41,0.5
Cc1ccc(N2CCN(C(=O)c3ccccc3F)CC2)c(C)c1,41.9*,/,33.5,-3.3,/,-0.7
Cc1sc(NC(=O)CN2CCOCC2)nc1-c1ccc2c(c1)CCN2S(=O)(=O)c1ccccc1,2.7,5.7,/,1.6,0.03,1.7
Cc1sc2nc(-c3cccs3)nc(N3CCCN(C)CC3)c2c1C,/,-1.7,-4.6,/,/,/
CCc1ccc2[nH]c(=O)c(CN(CCN(CC)CC)C(=O)Nc3ccccc3OC)cc2c1,4.7,2.1,5.8,-0.5,0.89,-1.9
COC(=O)c1ccc(OC)c(CSc2nnc(COc3ccccc3)o2)c1,12.6,4.0,62.0*,5.7,-2.14,9.9
N#CC(c1nc2ccccc2nc1N1CCCC1)S(=O)(=O)c1ccccc1 (stereo unspecified),31.4*,2.0,18.1,5.3,1.33,-0.6
CC(C)(C)c1cc2cccnc2n1Cc1cccc(Cl)c1,10.5,/,/,2.6,0.32,2.6
COc1ccc(-c2nnc(SC(C)C(=O)Nc3nccs3)n2Cc2ccccc2)cc1OC (stereo unspecified),1.0,7.5,/,2.0,-1.93,-1.9
CCOC(=O)CSc1nnc(CNc2cccc(Cl)c2)n1-c1ccccc1,10.8,6.4,13.6,2.0,-0.16,-9.8
CC(/C=C/C=C/c1ccccc1)=N/NC(=O)CNc1ccccc1C,/,/,/,/,-0.09,/
COC(=O)CSc1nnc(CNc2ccc(Cl)cc2)n1Cc1ccccc1,46.0*,3.4,7.2,-2.3,0.13,64.8*
COc1ccc(N2C(=O)C3C4c5ccccc5C(C=Nc5ccc(C)cc5C)(c5ccccc54)C3C2=O)cc1 (stereo unspecified),/,/,/,6.7,-0.45,/
